Test results from ChEMBL document CHEMBL1121982 (J Med Chem, 1982).

Assays:
[1] = IC50 ratio measured as inhibitory potencies in mouse vas deferens and guinea pig ileum assays; format: functional
[2] = Ki ratio measured as inhibitory effect against delta and mu opioid receptors
[3] = target: T1, Delta-type opioid receptor (Rattus norvegicus, UniProt P33533); experiment: Inhibition of [3H][D-Ala2,D-Leu5]enkephalin binding to Opioid receptor delta 1 in the rat brain homogenate; format: tissue-based
T1 sequence (P33533 whole entry): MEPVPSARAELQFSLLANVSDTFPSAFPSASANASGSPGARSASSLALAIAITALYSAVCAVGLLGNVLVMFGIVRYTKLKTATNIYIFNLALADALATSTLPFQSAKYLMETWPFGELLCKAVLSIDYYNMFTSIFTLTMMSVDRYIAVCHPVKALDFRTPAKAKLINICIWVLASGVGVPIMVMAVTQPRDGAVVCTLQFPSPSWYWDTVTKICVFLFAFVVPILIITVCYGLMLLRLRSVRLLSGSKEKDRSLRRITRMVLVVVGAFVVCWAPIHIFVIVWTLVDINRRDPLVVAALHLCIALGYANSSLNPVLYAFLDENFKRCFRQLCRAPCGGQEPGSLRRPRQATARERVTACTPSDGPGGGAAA

[4] = target: Delta-type opioid receptor (Mus musculus) (UniProt P32300); experiment: […] in mouse vas deferens assay for Opioid receptor delta 1; format: functional
Chain of Delta-type opioid receptor (Mus musculus) (P32300 whole entry): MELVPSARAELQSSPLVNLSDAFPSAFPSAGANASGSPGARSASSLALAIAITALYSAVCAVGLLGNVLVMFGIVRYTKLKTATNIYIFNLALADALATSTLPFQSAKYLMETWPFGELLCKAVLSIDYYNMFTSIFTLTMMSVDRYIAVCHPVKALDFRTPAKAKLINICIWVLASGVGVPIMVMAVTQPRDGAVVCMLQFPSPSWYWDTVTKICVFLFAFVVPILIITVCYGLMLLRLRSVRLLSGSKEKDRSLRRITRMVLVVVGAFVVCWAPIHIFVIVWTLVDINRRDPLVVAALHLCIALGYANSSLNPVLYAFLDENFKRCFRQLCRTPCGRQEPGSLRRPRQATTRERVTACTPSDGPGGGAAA
Outline: (§1)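 Ke for naloxone as antagonist in the isolated tissue assay. It was derived from the ratio of agonist IC50 values measured with and without a fixed naloxone concentration.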

[5] = target: T2, Delta-type opioid receptor (Mus musculus, UniProt P32300); experiment: Inhibitory potency against Opioid receptor delta 1 in the mouse vas deferens assay; format: functional, tissue-based
T2 sequence (P32300 whole entry): as above
Outline: (§2)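 Vasa deferentia were taken from adult male Swiss Webster albino mice (30-50 g) killed by cervical dislocation. Fat, connective tissue and the blood vessel were removed and semen was expressed. Contractions were recorded with a force transducer, and twitch-height reduction at several doses gave log dose-response curves.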

[6] = target: T1, Delta-type opioid receptor; experiment: Inhibition of binding of [3H][D-Ala2,D-Leu5]enkephalin to Opioid receptor delta 1 in the rat brain homogenate; format: tissue-based
Mu-type opioid receptor [7] = target: T3, Mu-type opioid receptor (Rattus norvegicus, UniProt P33535); experiment: Inhibition of binding of [3H]naloxone to Opioid receptor mu 1 in the rat brain homogenate; format: tissue-based
T3 sequence (P33535 whole entry): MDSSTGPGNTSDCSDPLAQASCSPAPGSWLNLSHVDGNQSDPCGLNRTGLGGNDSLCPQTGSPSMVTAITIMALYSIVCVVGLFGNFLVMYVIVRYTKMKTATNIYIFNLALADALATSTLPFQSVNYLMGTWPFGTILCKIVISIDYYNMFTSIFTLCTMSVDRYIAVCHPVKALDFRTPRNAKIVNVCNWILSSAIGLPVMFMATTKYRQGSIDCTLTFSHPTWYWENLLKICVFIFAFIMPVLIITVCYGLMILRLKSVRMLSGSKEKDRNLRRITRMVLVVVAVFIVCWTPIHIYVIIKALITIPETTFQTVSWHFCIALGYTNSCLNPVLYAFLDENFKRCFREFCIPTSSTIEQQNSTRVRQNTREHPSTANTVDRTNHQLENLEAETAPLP

Mu-type opioid receptor [8] = target: T4, Mu-type opioid receptor (Cavia porcellus, UniProt P97266); experiment: Inhibitory potency against Opioid receptor mu 1 in the guinea pig ileum assay; format: functional, tissue-based
T4 sequence (P97266 whole entry): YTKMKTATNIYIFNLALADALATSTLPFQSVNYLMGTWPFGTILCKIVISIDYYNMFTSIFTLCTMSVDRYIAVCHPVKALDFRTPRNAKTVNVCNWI
Outline: (§3)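 Guinea pig ileum bioassay. Twitch-height reduction at several doses gave log dose-response curves.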

[9] = target: Mu-type opioid receptor (Cavia porcellus) (UniProt P97266); experiment: Sensitivity to naloxone against Opioid receptor mu 1 in the guinea pig ileum assay; format: functional, tissue-based; outline: as §1
Chain of Mu-type opioid receptor (Cavia porcellus) (P97266 whole entry): as above

[10] = target: Delta-type opioid receptor (Mus musculus) (UniProt P32300); experiment: (§4) Ki ratio measured as the inhibitory effect against delta/mu receptor.
[11] = target: Delta-type opioid receptor (Mus musculus) (UniProt P32300); experiment: IC50 ratio measured as the inhibitory potencies of MVD/GPI.
[12] = target: T2, Delta-type opioid receptor; experiment: Inhibitory potency against Opioid receptor delta 1 in mouse vas deferens assay; format: functional, tissue-based; outline: as §2
[13] = target: Delta-type opioid receptor (Rattus norvegicus) (UniProt P33533); experiment: as §4
Chain of Delta-type opioid receptor (Rattus norvegicus) (P33533 whole entry): as the sequence (P33533 whole entry) above

Mu-type opioid receptor [14] = target: Mu-type opioid receptor (Mus musculus, UniProt P42866); experiment: Inhibitory potency against Opioid receptor mu 1 in mouse vas deferens assay; format: functional, tissue-based; outline: as §2
Chain of Mu-type opioid receptor (Mus musculus, UniProt P42866) (P42866 whole entry): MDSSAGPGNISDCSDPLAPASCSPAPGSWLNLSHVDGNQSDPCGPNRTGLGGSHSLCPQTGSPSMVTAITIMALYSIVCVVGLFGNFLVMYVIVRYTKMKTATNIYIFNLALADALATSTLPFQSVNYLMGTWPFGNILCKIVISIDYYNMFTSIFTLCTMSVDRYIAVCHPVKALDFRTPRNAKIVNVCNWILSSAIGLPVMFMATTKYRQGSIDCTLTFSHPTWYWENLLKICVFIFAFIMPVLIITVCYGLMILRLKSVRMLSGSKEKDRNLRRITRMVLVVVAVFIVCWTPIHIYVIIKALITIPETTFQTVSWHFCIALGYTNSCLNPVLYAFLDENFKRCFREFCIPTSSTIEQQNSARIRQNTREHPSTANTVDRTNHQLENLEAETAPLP

Mu-type opioid receptor [15] = target: T4, Mu-type opioid receptor; experiment: Inhibitory potency against mu receptor in guinea pig ileum assay; format: functional, tissue-based; outline: as §3
[16] = target: T1, Delta-type opioid receptor; experiment: Inhibition of binding of [3H][D-Ala2,D-Leu5]enkephalin to delta receptor in the rat brain homogenate; format: tissue-based
Mu-type opioid receptor [17] = target: T3, Mu-type opioid receptor; experiment: Inhibition of [3H]naloxone binding to Opioid receptor mu 1 in rat brain homogenate; format: tissue-based
[18] = target: Mu-type opioid receptor (Cavia porcellus) (UniProt P97266); experiment: Sensitivity to naloxone against mu receptor in guinea pig ileum assay; format: functional, tissue-based; outline: as §1
Mu-type opioid receptor [19] = target: T3, Mu-type opioid receptor; experiment: Inhibition of [3H]-naloxone binding to mu receptor in rat brain homogenate; format: tissue-based

| SMILES | Ratio [1] | Ratio [2] | Ki [3] | Ke [4] | IC50 [5] | IC50 [6] | IC50 (Mu-type opioid receptor [7]) | Ki (Mu-type opioid receptor [7]) | IC50 (Mu-type opioid receptor [8]) | Ke [9] | other results |
| --- | --- | --- | --- | --- | --- | --- | --- | --- | --- | --- | --- |
| CC(=O)O.CC(C)C[C@H]1NC(=O)[C@H](Cc2ccccc2)NC(=O)CNC(=O)[C@H](NC(=O)[C@@H](N)Cc2ccc(O)cc2)CCCCNC1=O | 7.32 | 4.59 | 21.7 nM | 2.37 nM | 17.5 nM | 47.8 nM | 8.51 nM | 4.73 nM | 2.39 nM | 0.553 nM | – |
| CC(C)C[C@@H]1NC(=O)[C@H](Cc2ccccc2)NC(=O)CNC(=O)[C@H](NC(=O)[C@@H](N)Cc2ccc(O)cc2)CCCCNC1=O | – | – | 14.6 nM | 0.36 nM | – | 32.2 nM | 22.4 nM | 12.4 nM | 4.8 nM | 0.416 nM | Ratio [10]: 1.18; Ratio [11]: 29.4; IC50 [12]: 141 nM |
| CC(=O)O.CC[C@@H](NC(=O)[C@@H](N)Cc1ccc(O)cc1)C(=O)NCC(=O)N[C@@H](Cc1ccccc1)C(=O)N[C@@H](CC(C)C)C(N)=O | 1.59 | – | 4.06 nM | 1.5 nM | – | 8.94 nM | 10.1 nM | 5.61 nM | 28.7 nM | 0.181 nM | Ratio [13]: 0.72; IC50 [12]: 45.6 nM |
| CC(=O)O.N[C@@H](Cc1ccc(O)cc1)C(=O)N[C@@H]1CCCCNC(=O)[C@H](Cc2ccccc2)NC(=O)CNC1=O | 4.77 | 14.4 | – | 0.606 nM | 33.8 nM | 98.3 nM | 5.58 nM | 3.1 nM | 7.09 nM | 0.875 nM | Ki [6]: 44.7 nM |
| CC(=O)O.CCC[C@@H](NC(=O)[C@@H](N)Cc1ccc(O)cc1)C(=O)NCC(=O)N[C@@H](Cc1ccccc1)C(=O)N[C@@H](CC(C)C)C(N)=O | 0.905 | – | 3.1 nM | 3.52 nM | 21 nM | 6.81 nM | 5.89 nM | 3.27 nM | 23.2 nM | 0.227 nM | Ratio [13]: 0.95 |
| CN1CC[C@]23CCCC[C@H]2[C@H]1Cc1ccc(O)cc13 [LEVORPHANOL] | 16.4 | – | – | 0.587 nM | – | – | – | – | 17 nM | 0.127 nM | IC50 (Mu-type opioid receptor [14]): 278 nM |
| CC(C)C[C@@H]1NC(=O)[C@H](Cc2ccccc2)NC(=O)CNC(=O)[C@H](NC(=O)[C@@H](N)Cc2ccc(O)cc2)CCNC1=O | – | – | 115 nM | – | 81.4 nM | 253 nM | 24.9 nM | 13.8 nM | 14.1 nM | – | – |
| CC(C)C[C@H](NC(=O)[C@H](Cc1ccccc1)NC(=O)CNC(=O)[C@@H](C)NC(=O)[C@@H](N)Cc1ccc(O)cc1)C(N)=O | – | – | – | 2.36 nM | 8.26 nM | – | – | – | – | 0.401 nM | IC50 (Mu-type opioid receptor [15]): 7.63 nM |
| CC(=O)O.CCCC[C@@H](NC(=O)[C@@H](N)Cc1ccc(O)cc1)C(=O)NCC(=O)N[C@@H](Cc1ccccc1)C(=O)N[C@@H](CC(C)C)C(N)=O | 1.02 | – | 4.35 nM | 3.19 nM | 25.2 nM | 9.57 nM | 4.08 nM | 2.27 nM | 24.6 nM | 0.729 nM | Ratio [13]: 1.92 |
| CC(=O)O.CC(C)C[C@@H]1NC(=O)[C@H](Cc2ccccc2)NC(=O)CNC(=O)[C@H](NC(=O)[C@@H](N)Cc2ccc(O)cc2)CNC1=O | 3.12 | 1.01 | 53.6 nM | 0.387 nM | 73.1 nM | – | 95.8 nM | – | 23.4 nM | 0.275 nM | IC50 [16]: 118 nM; Ki (Mu-type opioid receptor [17]): 53.2 nM |
| CC(C)C[C@@H]1NC(=O)[C@H](Cc2ccccc2)NC(=O)CNC(=O)[C@H](NC(=O)[C@@H](N)Cc2ccc(O)cc2)CCCNC1=O | – | – | 100 nM | 0.216 nM | – | 221 nM | – | 31.4 nM | 48 nM | – | Ke [18]: 0.671 nM; IC50 (Mu-type opioid receptor [19]): 56.6 nM; Ratio [10]: 3.18; Ratio [11]: 9.9 |
| CC(=O)O.CC(C)C[C@@H]1NC(=O)[C@H](Cc2ccccc2)NC(=O)CNC(=O)[C@H](NC(=O)[C@@H](N)Cc2ccc(O)cc2)CCNC1=O | 5.77 | – | – | – | – | – | – | – | – | – | – |
| CC(C)C[C@@H]1NC(=O)[C@@H](Cc2ccccc2)NC(=O)CNC(=O)[C@H](NC(=O)[C@@H](N)Cc2ccc(O)cc2)CCNC1=O | – | 8.33 | – | 0.576 nM | – | – | – | – | – | 0.122 nM | – |
